Laboratory results: article PMC11847724 (Neoplasia (New York, N.Y.), 2025)
Where two headings read alike, the source gives them in different places.

Columns and labels:
[1] = tested on: ALK- and FAK-driven xenograft models; settings: multiple ALK- and FAK-driven xenograft models ref 9, 10; cited from earlier work
FAK = settings: preclinical studies ref 9, 10; cited from earlier work
rats = settings: highest dose administered; cited from earlier work
[2] = tested on: advanced or metastatic solid tumors; assay: Tumor response by RECIST v1.1; format: in vivo, human; settings: RECIST v1.1, all doses
In short: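 Participants received daily oral test compound at 25 to 700 mg/day in 28-day cycles. Best observed response was listed per participant without statistical analysis.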

ALK = settings: preclinical studies ref 9, 10; cited from earlier work
[3] = tested on: participants with advanced or metastatic solid tumors; format: in vivo, human
In short: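 Open-label, first-in-human 3 + 3 escalation in adults with recurrent, locally advanced or metastatic solid tumors lacking standard therapy. Test compound was given orally once daily from 25 up to 700 mg/day (modified Fibonacci steps) in 28-day cycles for 6 to 8 cycles, with no intrapatient escalation. The safety population was everyone dosed at least once. AEs were coded by MedDRA and graded by NCI CTCAE v4.03. DLT was assessed in cycle 1, and MTD was the highest dose with DLT in under one-third of a cohort.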

CNC(=O)c1ccccc1Nc1nc(Nc2ccc3c(c2OC)CCC[C@H](N2CCN(CCO)CC2)C3)ncc1Cl [ESK-440]
3 (75) Number (%) of participants: AE: Fatigue ([3]; 100 mg/day (n = 4)) | AE: Fatigue ([3]; 250 mg/day (n = 4)) | AE: Nausea ([3]; 250 mg/day (n = 4)) | AE: Vomiting ([3]; 250 mg/day (n = 4))
2 (50) Number (%) of participants: Grade 3-5 AE ([3]; 100 mg/day (n = 4)) | Other serious AEs ([3]; 100 mg/day (n = 4)) | Treatment-related AE ([3]; 100 mg/day (n = 4)) | AE: Decreased appetite ([3]; 250 mg/day (n = 4)) | AE: Diarrhea ([3]; 250 mg/day (n = 4)) | AE: Edema peripheral ([3]; 250 mg/day (n = 4))
3 (100) Number (%) of participants: Any AE ([3]; 25 mg/day (n = 3)) | Grade 3-5 AE ([3]; 25 mg/day (n = 3)) | Any AE ([3]; 150 mg/day (n = 3)) | Treatment-related AE ([3]; 150 mg/day (n = 3))
low nanomolar: potency (FAK) | potency (ALK)
30 mg/kg: highest non-severely toxic dose (HNSTD) (rats)
2 (67) Number (%) of participants: Other serious AEs ([3]; 25 mg/day (n = 3)) | Any AE ([3]; 50 mg/day (n = 3)) | AE: Fatigue ([3]; 150 mg/day (n = 3))
4 (100) Number (%) of participants: Any AE ([3]; 100 mg/day (n = 4)) | Any AE ([3]; 250 mg/day (n = 4)) | Treatment-related AE ([3]; 250 mg/day (n = 4))
No participant: complete or partial response [2]
dose-dependent antitumor efficacy: antitumor efficacy [1]
7 participants: best overall response: stable disease [2]
0 Number (%) of participants: AE: Decreased appetite ([3]; 25 mg/day (n = 3)) | AE: Edema peripheral ([3]; 25 mg/day (n = 3)) | AE: Fatigue ([3]; 25 mg/day (n = 3)) | AE: Pyrexia ([3]; 25 mg/day (n = 3)) | AE: Vomiting ([3]; 25 mg/day (n = 3)) | AE: Cough ([3]; 50 mg/day (n = 3)) | AE: Decreased appetite ([3]; 50 mg/day (n = 3)) | AE: Diarrhea ([3]; 50 mg/day (n = 3)) | AE: Edema peripheral ([3]; 50 mg/day (n = 3)) | AE: Vomiting ([3]; 50 mg/day (n = 3)) | Deaths ([3]; 50 mg/day (n = 3)) | Withdrawn from treatment due to AE ([3]; 50 mg/day (n = 3)) | AE: Cough ([3]; 100 mg/day (n = 4)) | AE: Decreased appetite ([3]; 100 mg/day (n = 4)) | AE: Diarrhea ([3]; 100 mg/day (n = 4)) | AE: Nausea ([3]; 100 mg/day (n = 4)) | AE: Vomiting ([3]; 100 mg/day (n = 4)) | AE: Nausea ([3]; 150 mg/day (n = 3)) | AE: Vomiting ([3]; 150 mg/day (n = 3)) | Deaths ([3]; 150 mg/day (n = 3)) | Withdrawn from treatment due to AE ([3]; 150 mg/day (n = 3)) | AE: Pyrexia ([3]; 250 mg/day (n = 4)) | Withdrawn from treatment due to AE ([3]; 250 mg/day (n = 4))
1 (25) Number (%) of participants: AE: Edema peripheral ([3]; 100 mg/day (n = 4)) | AE: Pyrexia ([3]; 100 mg/day (n = 4)) | Deaths ([3]; 100 mg/day (n = 4)) | Withdrawn from treatment due to AE ([3]; 100 mg/day (n = 4)) | AE: Cough ([3]; 250 mg/day (n = 4)) | Deaths ([3]; 250 mg/day (n = 4)) | Grade 3-5 AE ([3]; 250 mg/day (n = 4)) | Other serious AEs ([3]; 250 mg/day (n = 4)) | AE: Cough ([3]; 350 mg/day (n = 4))
1 (33) Number (%) of participants: AE: Cough ([3]; 25 mg/day (n = 3)) | AE: Diarrhea ([3]; 25 mg/day (n = 3)) | AE: Nausea ([3]; 25 mg/day (n = 3)) | Deaths ([3]; 25 mg/day (n = 3)) | Treatment-related AE ([3]; 25 mg/day (n = 3)) | Withdrawn from treatment due to AE ([3]; 25 mg/day (n = 3)) | AE: Fatigue ([3]; 50 mg/day (n = 3)) | AE: Nausea ([3]; 50 mg/day (n = 3)) | AE: Pyrexia ([3]; 50 mg/day (n = 3)) | Grade 3-5 AE ([3]; 50 mg/day (n = 3)) | Other serious AEs ([3]; 50 mg/day (n = 3)) | Treatment-related AE ([3]; 50 mg/day (n = 3)) | AE: Cough ([3]; 150 mg/day (n = 3)) | AE: Decreased appetite ([3]; 150 mg/day (n = 3)) | AE: Diarrhea ([3]; 150 mg/day (n = 3)) | AE: Edema peripheral ([3]; 150 mg/day (n = 3)) | AE: Pyrexia ([3]; 150 mg/day (n = 3)) | Grade 3-5 AE ([3]; 150 mg/day (n = 3)) | Other serious AEs ([3]; 150 mg/day (n = 3))
